One data set has as its system MDA-MB-231. The data set can be described thus: Growth inhibition. The format is cell-based, human. The note with it: MDA-MB-231, breast cancer, K-Ras G13D. The essentials: (§1)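 Cancer cell lines were treated with test compound for growth inhibition. Each GI50 is the average of three independent experiments, each run in duplicate.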
Another data set relates to NCI-H23. Nature of the data set: Growth inhibition. The format is cell-based, human. Particulars: NCI-H23, lung cancer, K-Ras G12C. The essentials: as §1
A further data set has as its system MCF10A. Nature of the data set: Growth inhibition. Particulars: normal mammary epithelial cells, K-Ras WT. In kind it is cell-based, human. The essentials: (§2)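 GI50 determined for growth of the test compound's target cells; values averaged across three independent experiments, each run in duplicate.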
In another data set the target is T1, SIRT3 (Homo sapiens, UniProt Q9NTG7).
T1 sequence (Q9NTG7 1-399): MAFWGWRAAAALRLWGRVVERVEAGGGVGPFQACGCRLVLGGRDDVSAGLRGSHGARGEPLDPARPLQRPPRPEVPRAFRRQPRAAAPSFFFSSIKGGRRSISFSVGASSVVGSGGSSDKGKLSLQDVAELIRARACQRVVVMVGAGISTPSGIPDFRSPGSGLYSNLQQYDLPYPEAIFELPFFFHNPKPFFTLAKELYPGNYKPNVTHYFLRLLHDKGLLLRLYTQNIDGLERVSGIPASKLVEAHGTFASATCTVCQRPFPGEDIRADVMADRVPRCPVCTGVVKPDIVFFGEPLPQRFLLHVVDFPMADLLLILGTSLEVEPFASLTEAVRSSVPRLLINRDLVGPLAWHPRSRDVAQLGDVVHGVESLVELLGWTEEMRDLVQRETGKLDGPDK
The data set can be described thus: In vitro SIRT3 deacetylation inhibition, H3K9-Ac peptide substrate. The format is biochemical. The note with it: read-out: SIRT3 Deacetylation IC50, with 15 min pre-incubation. The essentials: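 The enzyme was pre-incubated with NAD and test compound for 15 min, then substrate was added to start the deacetylation reaction. IC50 was determined under these pre-incubation conditions.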

The test system of a further data set is HCT116. Nature of the data set: Growth inhibition. In kind it is cell-based, human. Particulars: HCT116, colon cancer, K-Ras G13D. The essentials:
as §1

For another data set, the system named is HME1. The data set can be described thus: Growth inhibition. In kind it is cell-based, human. The note with it: HME1, normal mammary epithelial cells, K-Ras WT. The essentials: as §2
Another data set deals with ASPC1. The data set can be described thus: Growth inhibition. In kind it is cell-based, human. The note with it: ASPC1, pancreatic cancer, K-Ras G12D. The essentials: as §1

For the compound `CCCCCCCCCCCCCC(=S)NCCCCC(NC(=O)OCc1ccccc1)C(=O)Nc1ccccc1` (stereo not shown) [TM], the GI50 (in general, the concentration at which growth is held to half of that of the control) with MDA-MB-231 is 13 ± 4 µM; in the data set on NCI-H23 it was 29 ± 6 µM; in the data set on MCF10A it was above 50 µM; with HCT116 it was 19 ± 1 µM; with HME1 it was above 50 µM; with ASPC1 it was 24 ± 5 µM. Besides, on SIRT3, the IC50 (commonly the concentration that inhibits the measured activity by half) was above 50 µM.

Source of the values: paper PMC6452895 (ChemMedChem, 2019).
